Laboratory results published in ChEMBL document CHEMBL2321743, “Novel hybrid-type antimicrobial agents targeting the switch region of bacterial RNA polymerase” (ACS Med Chem Lett, 2013).
Converted amounts (≈) assume the structure as drawn. The source made the active and inactive calls. The calls are words filed in the database; no cut-off is given here.

Assays:
Bacillus spizizenii [1] = assay: Antibacterial activity against Bacillus subtilis ATCC 6633 at 30 ug/disk after 12 hrs by paper disk diffusion assay; format: functional; settings: for zone of inhibition at 30 µg/disc: ATCC 6633, 12 h, read-out: DIZ
Procedure, shortened: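 Test compounds dissolved in MeOH and applied to paper disks at 30 μg/disk against Bacillus subtilis. Read-out is the diameter of the zone of complete growth inhibition.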

Bacillus spizizenii [2] = assay: Antibacterial activity against Bacillus subtilis ATCC 6633 after 24 hrs by broth microdilution method; format: functional; settings: ATCC 6633, 24 h
Micrococcus luteus = assay: Antibacterial activity against Micrococcus luteus ATCC 9341 after 24 hrs by broth microdilution method; format: functional; settings: ATCC 9341, 24 h
Serratia marcescens = assay: Antibacterial activity against Serratia marcescens ATCC 13880 after 24 hrs by broth microdilution method; format: functional; settings: ATCC 13880, 24 h
Staphylococcus aureus = assay: Antibacterial activity against Staphylococcus aureus ATCC 29213 after 24 hrs by broth microdilution method; format: functional; settings: ATCC 29213, 24 h
Pseudomonas aeruginosa = assay: Antibacterial activity against Pseudomonas aeruginosa ATCC 27853 after 24 hrs by broth microdilution method; format: functional; settings: ATCC 27853, 24 h
Candida albicans = assay: Antifungal activity against Candida albicans ATCC 10231 after 48 hrs by broth microdilution method; format: functional; settings: ATCC 10231, 48 h
Enterococcus faecalis = assay: Antibacterial activity against Enterococcus faecalis ATCC 29212 after 24 hrs by broth microdilution method; format: functional; settings: ATCC 29212, 24 h
Escherichia coli = assay: Antibacterial activity against Escherichia coli ATCC 25922 after 24 hrs by broth microdilution method; format: functional; settings: ATCC 25922, 24 h
[3] = Inhibition of Escherichia coli RNA polymerase after 1 hr by fluorescence assay
Procedure, shortened: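 Assay uses E. coli RNA polymerase. IC50 is taken from three independent dose–response curves, each point measured in duplicate, and reported as mean ± SEM.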

Cc1cc(O)c(C(=O)CCCCCCCC(=O)N2CCCCC2)c(=O)o1
diameter of the inhibition zone (DIZ) (Bacillus spizizenii [1]): inactive

Cc1cc(O)c(C(=O)NCCCCCCC(=O)O)c(=O)o1
diameter of the inhibition zone (DIZ) (Bacillus spizizenii [1]): inactive

Cc1cc(O)c(C(=O)NCCCCCCC(=O)Nc2c3sscc-3[nH]c2=O)c(=O)o1
diameter of the inhibition zone (DIZ) (Bacillus spizizenii [1]): Active

CCCC/C(C)=C/C=C(\C)C(=O)c1c(O)cc(C(C)CC/C=C/NC(=O)OC)oc1=O (racemic)
diameter of the inhibition zone (DIZ) (Bacillus spizizenii [1]): Active

C=CCCCc1cc(O)c(C(=O)CCCCCCC(=O)Nc2c3sscc-3[nH]c2=O)c(=O)o1
zone of inhibition at 30 µg/disc (Bacillus spizizenii [1]): 10 mm

CCCCCCCCC(=O)c1c(O)cc(CCCCCC(=O)Nc2c3sscc-3[nH]c2=O)oc1=O
zone of inhibition at 30 µg/disc (Bacillus spizizenii [1]): 9 mm

Cc1cc(O)c(C(=O)CCCCCCC(=O)NC2=C3SS(=O)(=O)C=C3NC2=O)c(=O)o1
diameter of the inhibition zone (DIZ) (Bacillus spizizenii [1]): inactive

CCC(=O)c1c(O)cc(CCCC(=O)Nc2c3sscc-3[nH]c2=O)oc1=O
diameter of the inhibition zone (DIZ) (Bacillus spizizenii [1]): inactive

C=CCCCC(=O)c1c(O)cc(C)oc1=O
zone of inhibition at 30 µg/disc (Bacillus spizizenii [1]): 9 mm

CCC(=O)c1c(O)cc(C)oc1=O
diameter of the inhibition zone (DIZ) (Bacillus spizizenii [1]): inactive

Cc1cc(O)c(C(=O)CCCCC(=O)Nc2c3sscc-3[nH]c2=O)c(=O)o1
MIC (Bacillus spizizenii [2]): 64 µg/mL (≈ 157 µM) | MIC (Micrococcus luteus): 8 µg/mL (≈ 19.6 µM) | zone of inhibition at 30 µg/disc (Bacillus spizizenii [1]): 14 mm | MIC (Serratia marcescens): 128 µg/mL (≈ 313 µM) | MIC (Staphylococcus aureus): 64 µg/mL (≈ 157 µM) | MIC (Pseudomonas aeruginosa): 64 µg/mL (≈ 157 µM) | MIC (Candida albicans): 128 µg/mL (≈ 313 µM) | MIC (Enterococcus faecalis): 16 µg/mL (≈ 39.2 µM) | MIC (Escherichia coli): 128 µg/mL (≈ 313 µM) | IC50 [3]: > 2000 µM

C=CCCCc1cc(O)c(C(=O)CCCCCCC(=O)O)c(=O)o1
diameter of the inhibition zone (DIZ) (Bacillus spizizenii [1]): inactive

O=C(CCCCCCCO)Nc1c2sscc-2[nH]c1=O
zone of inhibition at 30 µg/disc (Bacillus spizizenii [1]): 9 mm

Cc1cc(O)c(C(=O)CCCCCCC(=O)Nc2c3sscc-3[nH]c2=O)c(=O)o1
zone of inhibition at 30 µg/disc (Bacillus spizizenii [1]): 11 mm

CCCCCCCCC(=O)c1c(O)cc(C)oc1=O
MIC (Bacillus spizizenii [2]): 8 µg/mL (≈ 30 µM) | MIC (Micrococcus luteus): 2 µg/mL (≈ 7.51 µM) | zone of inhibition at 30 µg/disc (Bacillus spizizenii [1]): 12 mm | MIC (Serratia marcescens): 128 µg/mL (≈ 481 µM) | MIC (Staphylococcus aureus): 8 µg/mL (≈ 30 µM) | MIC (Pseudomonas aeruginosa): 128 µg/mL (≈ 481 µM) | MIC (Candida albicans): 64 µg/mL (≈ 240 µM) | MIC (Enterococcus faecalis): 4 µg/mL (≈ 15 µM) | MIC (Escherichia coli): 128 µg/mL (≈ 481 µM) | IC50 [3]: > 2000 µM

CCCC/C(C)=C/C=C(\C)C(=O)c1c(O)cc([C@H](C)CC/C=C/NC(=O)OC)oc1=O [MYXOPYRONIN B]
IC50 [3]: 24 µM

Cc1cc(O)c(C(=O)CCCCCCCC(=O)Nc2c3sscc-3[nH]c2=O)c(=O)o1
MIC (Bacillus spizizenii [2]): 16 µg/mL (≈ 35.5 µM) | MIC (Micrococcus luteus): 1 µg/mL (≈ 2.22 µM) | zone of inhibition at 30 µg/disc (Bacillus spizizenii [1]): 15 mm | MIC (Serratia marcescens): ≥ 256 µg/mL | MIC (Staphylococcus aureus): 4 µg/mL (≈ 8.88 µM) | MIC (Pseudomonas aeruginosa): 128 µg/mL (≈ 284 µM) | MIC (Candida albicans): ≥ 256 µg/mL | MIC (Enterococcus faecalis): 4 µg/mL (≈ 8.88 µM) | MIC (Escherichia coli): ≥ 256 µg/mL | IC50 [3]: 14 µM

CO[C@H]1/C=C/O[C@@]2(C)Oc3c(C)c(O)c4c(O)c(c(/C=N/N5CCN(C)CC5)c(O)c4c3C2=O)NC(=O)/C(C)=C\C=C\[C@H](C)[C@H](O)[C@@H](C)[C@@H](O)[C@@H](C)[C@H](OC(C)=O)[C@@H]1C [RIFAMPIN]
MIC (Bacillus spizizenii [2]): ≤ 0.125 µg/mL | MIC (Micrococcus luteus): ≤ 0.125 µg/mL | zone of inhibition at 30 µg/disc (Bacillus spizizenii [1]): 25 mm | MIC (Serratia marcescens): 32 µg/mL (≈ 38.9 µM) | MIC (Staphylococcus aureus): 0.5 µg/mL (≈ 0.608 µM) | MIC (Pseudomonas aeruginosa): 32 µg/mL (≈ 38.9 µM) | MIC (Candida albicans): ≥ 256 µg/mL | MIC (Enterococcus faecalis): 1 µg/mL (≈ 1.22 µM) | MIC (Escherichia coli): 8 µg/mL (≈ 9.72 µM) | IC50 [3]: 0.08 µM

Cc1cc(O)c(C(=O)CCCCCCC(=O)O)c(=O)o1
diameter of the inhibition zone (DIZ) (Bacillus spizizenii [1]): inactive

CCCCCCCCC(=O)c1c(O)cc(CCCCCC(=O)O)oc1=O
diameter of the inhibition zone (DIZ) (Bacillus spizizenii [1]): Active
